Results as given in ChEMBL document CHEMBL3351584, “Binding mode and potency of N-indolyloxopyridinyl-4-aminopropanyl-based inhibitors targeting Trypanosoma cruzi CYP51” (J Med Chem, 2014).

Tests used:
Format in all cases: ADME, organism-based
[1] = Tmax in Swiss Webster mouse at 25 mg/kg, po administered as single dose by LC-MS/MS method; set-up: dose 25 mg/kg, route oral; settings: in vivo
How it was run: (§1)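 Eight-week-old female Swiss Webster mice (n = 3 per compound) given one oral gavage dose of 25 mg/kg, formulated at 5 mg/mL in 20% Kolliphor/80% water. Plasma sampled at about 0.25, 0.5, 1, 2, 4, 6, 8, 12 and 24 h, precipitated with 5× v/v acetonitrile, filtered 0.2 μm and quantified by LC–MS/MS. Parameters calculated from plasma concentration–time curves, averaged over three mice.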

[2] = Cmax in Swiss Webster mouse at 25 mg/kg, po administered as single dose by LC-MS/MS method; set-up: dose 25 mg/kg, route oral; settings: in vivo; how it was run: as §1
[3] = AUClast in Swiss Webster mouse at 25 mg/kg, po administered as single dose by LC-MS/MS method; set-up: dose 25 mg/kg, route oral, time 0 - last; settings: plasma; how it was run: as §1
Mus musculus = assay: Volume of distribution in Swiss Webster mouse at 25 mg/kg, po administered as single dose by LC-MS/MS method; set-up: dose 25 mg/kg, route oral; settings: in vivo; how it was run: as §1
Homo sapiens = organism: Homo sapiens; assay: Volume of distribution in human; settings: in vivo

SMILES	Tmax [1] [h]	Cmax [2] [nM]	AUC(0-t) [3] [µM·h]	Vd (Mus musculus) [L/kg]	Vd (Homo sapiens) [L/kg]
Cc1ccc(Cl)cc1N1CCN(c2ccc(C(=O)N[C@H](Cc3c[nH]c4ccccc34)C(=O)Nc3ccncc3)c(F)c2)CC1	3.33	1800	19	3.44	
CC[C@@H]([C@H](C)O)n1ncn(-c2ccc(N3CCN(c4ccc(OC[C@@H]5CO[C@@](Cn6cncn6)(c6ccc(F)cc6F)C5)cc4)CC3)cc2)c1=O [POSACONAZOLE]					5
O=C(N[C@H](Cc1c[nH]c2ccccc12)C(=O)Nc1ccncc1)c1ccc(N2CCN(c3cc(Cl)cc(Cl)c3)CC2)cc1F	4.67	1850	22.5	3.97	
